Measurements from different studies.
Each line is one published result; the experiments were not run side by side.
Organism: Severe acute respiratory syndrome coronavirus 2

The IC50 of `CN(C)CCCN1c2ccccc2Sc2ccc(Cl)cc21` is reported as 2.24 µM (viral replication, inhibitor; A549-ACE2).
The IC50 of `CC(C)(C)OC(=O)N[C@H]1CCCCC/C=C\[C@@H]2C[C@@]2(C(=O)NS(=O)(=O)C2CC2)NC(=O)[C@@H]2C[C@@H](OC(=O)N3Cc4cccc(F)c4C3)CN2C1=O` is reported as greater than 50 µM (viral replication; HEK-293T).
With `Fc1ccc(-n2cc(CCCCN3CCC4(CC3)OCc3ccccc34)c3ccccc32)cc1` the IC50 was 2.04 µM (viral replication, inhibitor; A549-ACE2).
For `CCC(CC)COC(=O)[C@H](C)N[P@](=O)(OC[C@H]1O[C@@](C#N)(c2ccc3c(N)ncnn23)[C@H](O)[C@@H]1O)Oc1ccccc1`, the IC50 was 0.19 µM (plaque formation, inhibitor; Vero C1008).
The IC50 of `N=C(N)NCCN1CCCCCCC1` is reported as greater than 2 µM (viral replication, inhibitor; Huh-7).
`NC(=O)c1ncn([C@@H]2O[C@H](CO)[C@@H](O)[C@H]2O)n1` has an IC50 of greater than 10 µM (viral replication, inhibitor; Vero C1008).
`C[C@@H](O)[C@H]1C(=O)N2C(C(=O)O)=C(S[C@@H]3CN[C@H](C(=O)N(C)C)C3)[C@H](C)[C@H]12` has an IC50 of greater than 2 µM (viral replication, inhibitor; Huh-7).
For `CCOP(=O)(OCC)N1C/C(=C\c2ccc(Br)cc2)C(=O)C2(C1)C(c1ccc(Br)cc1)CN(C)C21C(=O)Nc2ccccc21` (centres unmarked), the IC50 was 8.88 µM (viral replication, inhibitor; Vero C1008; 72 h).
For `COc1cc2c(cc1OC)CN(CCc1ccc(NC(=O)c3cccc4c(=O)c5cccc(OC)c5[nH]c34)cc1)CC2`, the IC50 was 3.89 µM (viral replication, inhibitor; A549-ACE2).
The IC50 of `CN1[C@@H]2CC[C@H]1C[C@@H](OC(c1ccccc1)c1ccc(Cl)cc1)C2` (some centres unmarked) is reported as 8.9 µM (cytopathic effect; Vero C1008; 72 h).
`CCN(CCO)CCCC(C)Nc1ccnc2cc(Cl)ccc12` (centres unmarked) gave an IC50 of 9.21 µM (viral replication, inhibitor; Vero C1008).
For `CCN(CC)CCS(=O)(=O)[C@@H]1CCN2C(=O)c3coc(n3)CC(=O)C[C@H](O)/C=C(C)/C=C/CNC(=O)/C=C/[C@@H](C)[C@@H](C(C)C)OC(=O)[C@@H]12`, the IC50 was greater than 2 µM (viral replication, inhibitor; Huh-7).
`Nc1c2ccccc2nc2ccccc12` has an IC50 of 4.44 µM (viral replication, inhibitor; Calu-3; 40 h).
The IC50 of `COc1cc2c(cc1OC)C(=O)C(CC1CCN(Cc3ccccc3)CC1)C2` (centres unmarked) is reported as 7.76 µM (viral replication, inhibitor; A549-ACE2).
`CCN(CC)CCCC(C)Nc1c2ccc(Cl)cc2nc2ccc(OC)cc12` (centres unmarked) has an IC50 of greater than 50 µM (viral replication; Calu-3).
`CC(C)N1CCN(c2ccc(OCC3COC(Cn4cncn4)(c4ccc(Cl)cc4Cl)O3)cc2)CC1` (centres unmarked) has an IC50 of 11.9 µM (viral replication, inhibitor; Vero C1008).
`CC(=O)OC[C@H]1O[C@@H](Sc2nc(N)c(C(=O)Nc3ccccc3)c(=S)[nH]2)[C@H](OC(C)=O)[C@@H](OC(C)=O)[C@H]1OC(C)=O` has an IC50 of 86 µM (viral replication; Vero C1008; 72 h).
The IC50 of `CN(C)CCCN1c2ccccc2Sc2ccc(Cl)cc21` is reported as 3.14 µM (viral replication, inhibitor; Vero C1008).
`CC[C@@H](C)[C@@H]1NC(=O)[C@@H]2CCCN2C(=O)[C@H](Cc2ccccc2)N(C)C(=O)[C@H](Cc2ccccc2)NC(=O)[C@H](C(C)C)N(C)C(=O)[C@@H]([C@H](C)CC)OC(=O)[C@H](C(C)(C)O)N(C)C(=O)[C@H](CC(C)C)NC(=O)[C@H](C(C)C)N(C)C1=O` gave an IC50 of 4.53 µM (viral replication, inhibitor; Calu-3; 40 h).
With `Nc1nc(S)[nH]c(=S)c1C(=O)Nc1ccccc1` the IC50 was 341 µM (viral replication; Vero C1008; 72 h).
`C[C@@H]1O[C@@H](O[C@H]2C[C@@H](O)[C@]3(CO)[C@H]4[C@H](O)C[C@]5(C)[C@@H](C6=CC(=O)OC6)CC[C@]5(O)[C@@H]4CC[C@]3(O)C2)[C@H](O)[C@H](O)[C@H]1O` gave an IC50 of 0.03 µM (viral replication, inhibitor; Vero C1008).
With `Nc1nc2nc[nH]c2c(=S)[nH]1` the IC50 was 0.178 µM (viral replication, inhibitor; Huh-7).
`COc1ccc(NC(=O)c2c(N)nc(S[C@@H]3O[C@H](COC(C)=O)[C@@H](OC(C)=O)[C@H](OC(C)=O)[C@H]3OC(C)=O)[nH]c2=S)cc1` gave an IC50 of 169 µM (viral replication; Vero C1008; 72 h).
With `OC(c1cc(C(F)(F)F)nc2c(C(F)(F)F)cccc12)C1CCCCN1` (centres unmarked) the IC50 was 7.11 µM (viral replication, inhibitor; Vero C1008).
With `CCOP(=O)(OCC)N1C/C(=C\c2ccccc2)C(=O)C2(C1)C(c1ccccc1)CN(C)C21C(=O)Nc2ccc(Cl)cc21` (centres unmarked) the IC50 was 10.4 µM (viral replication, inhibitor; Vero C1008; 72 h).
With `CCN(CC)CCO[C@H]1CC[C@@]2(C)C(=CC[C@@H]3[C@@H]2CC[C@]2(C)C(=O)CC[C@@H]32)C1` the IC50 was 2.4 µM (viral replication; Vero C1008).
`CNc1ccc2oc(C[C@H]3O[C@@]4(CC[C@H]3C)O[C@H]([C@H](C)C(=O)c3ccc[nH]3)[C@H](C)C[C@H]4C)nc2c1C(=O)O` gave an IC50 of 1.55 µM (viral replication, inhibitor; Calu-3; 40 h).
With `CCOC(=O)N1CCC(=C2c3ccc(Cl)cc3CCc3cccnc32)CC1` the IC50 was greater than 2 µM (viral replication, inhibitor; Huh-7).
The IC50 of `Cc1cccc(/C=N/Nc2cc(N3CCOCC3)nc(OCCc3ccccn3)n2)c1` is reported as 0.012 µM (viral replication, inhibitor; Vero C1008).
`COc1cccc2c1CCCC2CCCN1CCN(C2CCCCC2)CC1` (centres unmarked) has an IC50 of 0.407 µM (viral replication, inhibitor; A549-ACE2).
`CCN(CC)CCCC(C)Nc1ccnc2cc(Cl)ccc12` (centres unmarked) gave an IC50 of 42 µM (viral replication, inhibitor; Vero C1008).
`CCCCCCCCC=CCCCCCCCC(=O)NCCO` gave an IC50 of greater than 2 µM (viral replication, inhibitor; Huh-7).
`C=C1C(=O)[C@@]23[C@H](O)C[C@@H]4C(C)(C)C(=O)CC[C@@]4(C)[C@@H]2CC[C@@H]1[C@H]3O` gave an IC50 of 2.9 µM (viral replication, inhibitor; Calu-3; 40 h).
With `Cc1ccc(NC(=O)c2c(N)nc(S[C@@H]3O[C@H](CO)[C@H](O)[C@H](O)[C@H]3O)[nH]c2=S)cc1` the IC50 was 34 µM (viral replication; Vero C1008; 72 h).
The IC50 of `CCCCCCCCCCCCCCCC(=O)N[C@H]1C[C@@H](O)[C@@H](O)NC(=O)[C@@H]2[C@@H](O)[C@@H](C)CN2C(=O)[C@H]([C@@H](C)O)NC(=O)[C@H]([C@H](O)[C@@H](O)c2ccc(O)cc2)NC(=O)[C@@H]2C[C@@H](O)CN2C(=O)[C@H]([C@@H](C)O)NC1=O` is reported as 1.3 µg/mL (viral replication, inhibitor; Vero; 24 h).
For `CCc1nc(C(N)=O)c(Nc2ccc(N3CCC(N4CCN(C)CC4)CC3)c(OC)c2)nc1NC1CCOCC1`, the IC50 was 0.255 µM (viral replication, inhibitor; Huh-7).
`CC[C@@H]1C[C@]1(NC(=O)[C@@H]1C[C@@H]2CN1C(=O)[C@H](C(C)(C)C)NC(=O)OCC(C)(C)CCCCc1cccc3c1CN(C3)C(=O)O2)C(=O)NS(=O)(=O)C1CC1` has an IC50 of 3 µM (viral replication; HEK-293T).
With `COCCCC/C(=N\OCCN)c1ccc(C(F)(F)F)cc1` the IC50 was 2.09 µM (viral replication, inhibitor; A549-ACE2).
`Nc1nc(S[C@@H]2O[C@H](CO)[C@@H](O)[C@H](O)[C@H]2O)[nH]c(=S)c1C(=O)Nc1ccc(Cl)cc1` has an IC50 of 45.3 µM (viral replication; Vero C1008; 72 h).
`Cc1cccc(C)c1OCC(=O)N[C@@H](Cc1ccccc1)[C@@H](O)C[C@H](Cc1ccccc1)NC(=O)[C@H](C(C)C)N1CCCNC1=O` has an IC50 of 7.79 to 12 µM (viral replication, inhibitor; Vero C1008).
For `COC(=O)Nc1nc2ccc(C(=O)c3ccccc3)cc2[nH]1`, the IC50 was 0.25 to 1.2 µM (viral replication, inhibitor; Vero C1008).
For `Nc1nc(S[C@@H]2O[C@H](CO)[C@H](O)[C@H](O)[C@H]2O)[nH]c(=S)c1C(=O)Nc1ccccc1`, the IC50 was 18.5 µM (viral replication; Vero C1008; 72 h).
`CCC(CC)COC(=O)[C@H](C)N[P@](=O)(OC[C@H]1O[C@@](C#N)(c2ccc3c(N)ncnn23)[C@H](O)[C@@H]1O)Oc1ccccc1` has an IC50 of 0.389 µM (viral replication, inhibitor; Calu-3; 40 h).
With `C[C@]12C=CC(=O)C=C1CC[C@@H]1[C@@H]2[C@@H](O)C[C@@]2(C)[C@H]1C[C@H]1O[C@@H](C3CCCCC3)O[C@]12C(=O)CO` the IC50 was 8.1 µM (viral replication; VeroE6/TMPRSS2).
`CC(C)CCCCCCCCC[C@@H]1CC(=O)N[C@@H](CCC(=O)O)C(=O)N[C@@H](CC(C)C)C(=O)N[C@H](CC(C)C)C(=O)N[C@@H](C(C)C)C(=O)N[C@@H](CC(=O)O)C(=O)N[C@H](CC(C)C)C(=O)N[C@@H](CC(C)C)C(=O)O1` has an IC50 of greater than 0.4 µg/mL (viral replication, inhibitor; Vero; 24 h).
`O=c1c(O[C@@H]2O[C@H](CO)[C@@H](O)[C@H](O)[C@H]2O)c(-c2ccc(O)c(O)c2)oc2cc(O)cc(O)c12` gave an IC50 of greater than 2 µM (viral replication, inhibitor; Huh-7).
`CCN(CC)CCOc1ccc(C(O)(Cc2ccc(Cl)cc2)c2ccc(C)cc2)cc1` (centres unmarked) gave an IC50 of 0.759 µM (viral replication; Vero C1008).
